Assay results: ChEMBL document CHEMBL2412956, “Synthesis and biological activity evaluation of 5-pyrazoline substituted 4-thiazolidinones” (Eur J Med Chem, 2013)

Assays:
Assay type in all cases: functional
K562 [1] = experiment: Cytotoxicity against human K562 cells assessed as cell growth at 10 uM after 48 hrs by SRB assay relative to control; settings: K562, 48 h, read-out: Activity
How it was run: (§1)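 This was the NCI primary screen, with compound added once at 10⁻⁵ M and cultures incubated for 48 h. The endpoint was sulforhodamine B protein staining. Results are expressed as percent growth of treated cells relative to untreated control cells.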

SR [2] = experiment: Cytotoxicity against human SR cells assessed as cell growth at 10 uM after 48 hrs by SRB assay relative to control; settings: read-out: Activity
How it was run: (§2)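 Single-dose NCI screen: compound at 10⁻⁵ M added to tumor cell cultures and incubated for 48 h. The SRB protein-binding dye end point was read spectrophotometrically. Results are percent growth of treated cells relative to untreated controls.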

LOX IMVI [3] = experiment: Cytotoxicity against human LOXIMVI cells assessed as cell growth at 10 uM after 48 hrs by SRB assay relative to control; settings: read-out: Activity; how it was run: as §1
RPMI-8226 [4] = experiment: Cytotoxicity against human RPMI8226 cells assessed as cell growth at 10 uM after 48 hrs by SRB assay relative to control; settings: RPMI-8226, 48 h, read-out: Activity; how it was run: as §1
SR [5] = experiment: Cytotoxicity against human SR cells after 48 hrs by SRB assay
How it was run: (§3)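 NCI 60-cell-line panel, five 10-fold concentrations from 100 μM to 0.01 μM (10⁻⁴ to 10⁻⁸ M) with 48-h continuous exposure. Growth was read by SRB protein staining against time-zero and untreated controls. […] Values beyond the tested range are expressed as greater or less than the limit.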

HOP-92 = experiment: Cytotoxicity against human HOP92 cells assessed as cell growth at 10 uM after 48 hrs by SRB assay relative to control; settings: HOP-92, 48 h, read-out: Activity; how it was run: as §1
OVCAR-3 [6] = experiment: Cytotoxicity against human OVCAR3 cells after 48 hrs by SRB assay; settings: OVCAR-3, 48 h
How it was run: (§4)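 This was the NCI 60-cell-line five-dose screen, using 10-fold dilutions from 100 to 0.01 μM and continuous 48-h exposure. Growth was read by sulforhodamine B protein staining relative to time-zero and untreated controls. […] Where an endpoint was not reached, the value was given as beyond the range tested.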

OVCAR-3 [7] = experiment: Cytotoxicity against human OVCAR3 cells assessed as cell growth at 10 uM after 48 hrs by SRB assay relative to control; settings: OVCAR-3, 48 h, read-out: Activity; how it was run: as §1
UACC-62 = experiment: Cytotoxicity against human UACC62 cells after 48 hrs by SRB assay; settings: UACC-62, 48 h; how it was run: as §3
SF-295 [8] = experiment: Cytotoxicity against human SF295 cells after 48 hrs by SRB assay; settings: SF-295, 48 h; how it was run: as §4
HL-60(TB) [9] = experiment: Cytotoxicity against human HL-60(TB) cells after 48 hrs by SRB assay; settings: HL-60, 48 h; how it was run: as §4
PC-3 [10] = experiment: Cytotoxicity against human PC3 cells assessed as cell growth at 10 uM after 48 hrs by SRB assay relative to control; settings: PC-3, 48 h, read-out: Activity; how it was run: as §1
SF-295 [11] = experiment: Cytotoxicity against human SF295 cells assessed as cell growth at 10 uM after 48 hrs by SRB assay relative to control; settings: SF-295, 48 h, read-out: Activity; how it was run: as §1
HL-60(TB) [12] = experiment: Cytotoxicity against human HL-60(TB) cells assessed as cell growth at 10 uM after 48 hrs by SRB assay relative to control; settings: HL-60, 48 h, read-out: Activity; how it was run: as §1
KM12 [13] = experiment: Cytotoxicity against human KM12 cells assessed as cell growth at 10 uM after 48 hrs by SRB assay relative to control; settings: KM12, 48 h, read-out: Activity; how it was run: as §1
MCF7 = experiment: Cytotoxicity against human MCF7 cells assessed as cell growth at 10 uM after 48 hrs by SRB assay relative to control; settings: MCF7, 48 h, read-out: Activity; how it was run: as §1
NCI-H460 = experiment: Cytotoxicity against human NCI-H460 cells after 48 hrs by SRB assay; settings: NCI-H460, 48 h; how it was run: as §4
PC-3 [14] = experiment: Cytotoxicity against human PC3 cells after 48 hrs by SRB assay; settings: PC-3, 48 h; how it was run: as §4
U-251 = experiment: Cytotoxicity against human U251 cells after 48 hrs by SRB assay; settings: U-251, 48 h; how it was run: as §3
DU-145 = experiment: Cytotoxicity against human DU145 cells after 48 hrs by SRB assay; settings: DU-145, 48 h; how it was run: as §4
RXF 393 = experiment: Cytotoxicity against human RXF393 cells assessed as cell growth at 10 uM after 48 hrs by SRB assay relative to control; settings: RXF 393, 48 h, read-out: Activity; how it was run: as §1
MDA-MB-435 = experiment: Cytotoxicity against human MDA-MB-435 cells after 48 hrs by SRB assay; settings: MDA-MB-435, 48 h; how it was run: as §4
RPMI-8226 [15] = experiment: Cytotoxicity against human RPMI8226 cells after 48 hrs by SRB assay; settings: RPMI-8226, 48 h; how it was run: as §4
LOX IMVI [16] = experiment: Cytotoxicity against human LOXIMVI cells after 48 hrs by SRB assay; how it was run: as §4
T47D = experiment: Cytotoxicity against human T47D cells assessed as cell growth at 10 uM after 48 hrs by SRB assay relative to control; settings: read-out: Activity; how it was run: as §2
CCRF-CEM [17] = experiment: Cytotoxicity against human CCRF-CEM cells assessed as cell growth at 10 uM after 48 hrs by SRB assay relative to control; settings: read-out: Activity; how it was run: as §1
HOP-62 = experiment: Cytotoxicity against human HOP62 cells after 48 hrs by SRB assay; settings: HOP-62, 48 h; how it was run: as §4
K562 [18] = experiment: Cytotoxicity against human K562 cells after 48 hrs by SRB assay; settings: K562, 48 h; how it was run: as §4
MOLT-4 = experiment: Cytotoxicity against human MOLT4 cells assessed as cell growth at 10 uM after 48 hrs by SRB assay relative to control; settings: MOLT-4, 48 h, read-out: Activity; how it was run: as §1
HCT-116 = experiment: Cytotoxicity against human HCT116 cells after 48 hrs by SRB assay; settings: HCT-116, 48 h; how it was run: as §4
786-0 = experiment: Cytotoxicity against human 786-0 cells after 48 hrs by SRB assay; settings: 786-0, 48 h; how it was run: as §4
KM12 [19] = experiment: Cytotoxicity against human KM12 cells after 48 hrs by SRB assay; settings: KM12, 48 h; how it was run: as §4
HCT-15 = experiment: Cytotoxicity against human HCT15 cells after 48 hrs by SRB assay; settings: HCT-15, 48 h; how it was run: as §4
CCRF-CEM [20] = experiment: Cytotoxicity against human CCRF-CEM cells after 48 hrs by SRB assay; how it was run: as §4

COc1ccc(C2CC(c3ccccc3)=NN2C(=O)/C=C2\SC(=O)NC2=O)cc1 (centres undefined)
growth at 10 µM (K562 [1]): 58.2% | growth at 10 µM (SR [2]): 39.1% | growth at 10 µM (LOX IMVI [3]): 55.7% | growth at 10 µM (RPMI-8226 [4]): 58.9%

COc1ccc(C2=NN(C(=O)/C=C3\SC(=O)NC3=O)C(c3ccccc3O)C2)cc1 (centres undefined)
GI50 (SR [5]): 2.85 µM | TGI (SR [5]): 9.02 µM | growth at 10 µM (K562 [1]): 33.2% | growth at 10 µM (HOP-92): 37.8% | GI50 (OVCAR-3 [6]): 3.17 µM | TGI (OVCAR-3 [6]): 11 µM | growth at 10 µM (OVCAR-3 [7]): 36.4% | GI50 (UACC-62): 2.83 µM | TGI (UACC-62): 9.28 µM | GI50 (SF-295 [8]): 2.99 µM | TGI (SF-295 [8]): 10 µM | GI50 (HL-60(TB) [9]): 3.35 µM | TGI (HL-60(TB) [9]): 9.14 µM | growth at 10 µM (PC-3 [10]): 33.6% | growth at 10 µM (SF-295 [11]): -13.4% | growth at 10 µM (HL-60(TB) [12]): -27.3% | growth at 10 µM (KM12 [13]): 29.9% | growth at 10 µM (MCF7): 30.3% | GI50 (NCI-H460): 4.18 µM | TGI (NCI-H460): 18.7 µM | GI50 (PC-3 [14]): 4.63 µM | TGI (PC-3 [14]): 44.4 µM | GI50 (U-251): 4.29 µM | TGI (U-251): 16.6 µM | GI50 (DU-145): 4.64 µM | TGI (DU-145): 18.4 µM | growth at 10 µM (RXF 393): 31.4% | GI50 (MDA-MB-435): 3.91 µM | TGI (MDA-MB-435): 31.7 µM | GI50 (RPMI-8226 [15]): 2.12 µM | TGI (RPMI-8226 [15]): 6.91 µM | GI50 (LOX IMVI [16]): 3.21 µM | TGI (LOX IMVI [16]): 17.9 µM | growth at 10 µM (T47D): 38% | growth at 10 µM (CCRF-CEM [17]): 19.5% | GI50 (HOP-62): 4.85 µM | TGI (HOP-62): 19.8 µM | GI50 (K562 [18]): 4.58 µM | TGI (K562 [18]): 100 µM | growth at 10 µM (MOLT-4): 16.5% | GI50 (HCT-116): 4.56 µM | TGI (HCT-116): 16.4 µM | GI50 (786-0): 2.96 µM | TGI (786-0): 13.5 µM | GI50 (KM12 [19]): 4.76 µM | TGI (KM12 [19]): 15.3 µM | GI50 (HCT-15): 4.85 µM | TGI (HCT-15): 24.6 µM | GI50 (CCRF-CEM [20]): 2.85 µM | TGI (CCRF-CEM [20]): 11.3 µM
